In ChEMBL document CHEMBL1129264, “Mercaptoacyl dipeptides as orally active dual inhibitors of angiotensin-converting enzyme and neutral endopeptidase” (1996):

What was measured:
Assay type in all cases: organism-based
[1] = target: T1, Angiotensin-converting enzyme (Rattus norvegicus) (UniProt P47820); experiment: Compound was tested for plasma inhibition of Angiotensin I converting enzyme activity in the conscious rat. Expressed as Inhibition of AI pressor response at 2 hr at a dose of 12.5 mg/kg po; design: dose 12.5 mg/kg
T1 sequence (whole entry): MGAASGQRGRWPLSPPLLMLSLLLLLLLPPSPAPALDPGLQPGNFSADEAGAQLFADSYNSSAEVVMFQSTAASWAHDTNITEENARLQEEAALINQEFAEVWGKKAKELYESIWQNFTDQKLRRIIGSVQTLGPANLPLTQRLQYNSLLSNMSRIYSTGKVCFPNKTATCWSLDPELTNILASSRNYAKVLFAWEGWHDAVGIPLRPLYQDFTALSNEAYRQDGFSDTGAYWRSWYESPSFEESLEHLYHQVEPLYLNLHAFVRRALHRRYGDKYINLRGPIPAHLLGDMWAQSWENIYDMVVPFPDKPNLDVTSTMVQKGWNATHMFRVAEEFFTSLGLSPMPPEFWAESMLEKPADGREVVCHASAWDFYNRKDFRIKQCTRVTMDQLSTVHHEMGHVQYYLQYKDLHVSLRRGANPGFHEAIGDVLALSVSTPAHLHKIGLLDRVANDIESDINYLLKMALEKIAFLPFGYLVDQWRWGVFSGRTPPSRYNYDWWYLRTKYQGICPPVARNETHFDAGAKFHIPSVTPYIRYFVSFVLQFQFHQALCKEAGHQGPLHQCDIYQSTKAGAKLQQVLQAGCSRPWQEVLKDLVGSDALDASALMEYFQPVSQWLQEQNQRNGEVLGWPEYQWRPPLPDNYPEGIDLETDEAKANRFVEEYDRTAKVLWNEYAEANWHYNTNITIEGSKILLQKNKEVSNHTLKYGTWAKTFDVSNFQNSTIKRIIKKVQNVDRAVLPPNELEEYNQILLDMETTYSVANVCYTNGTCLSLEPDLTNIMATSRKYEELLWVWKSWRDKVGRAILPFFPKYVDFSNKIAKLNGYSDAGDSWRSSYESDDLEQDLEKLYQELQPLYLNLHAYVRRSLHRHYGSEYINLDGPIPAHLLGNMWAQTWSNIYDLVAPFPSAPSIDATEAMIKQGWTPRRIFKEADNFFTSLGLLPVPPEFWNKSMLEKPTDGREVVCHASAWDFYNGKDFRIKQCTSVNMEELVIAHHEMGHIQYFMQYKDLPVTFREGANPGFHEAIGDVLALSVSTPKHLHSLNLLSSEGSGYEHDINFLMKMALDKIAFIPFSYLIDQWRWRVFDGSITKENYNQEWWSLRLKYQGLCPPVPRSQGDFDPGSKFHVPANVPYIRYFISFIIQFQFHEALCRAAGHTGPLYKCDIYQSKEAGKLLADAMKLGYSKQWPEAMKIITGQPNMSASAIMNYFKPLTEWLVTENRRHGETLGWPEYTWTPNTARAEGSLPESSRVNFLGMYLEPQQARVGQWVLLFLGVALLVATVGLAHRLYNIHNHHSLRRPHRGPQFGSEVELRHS
Outline: (§1)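 Male conscious normotensive Sprague-Dawley rats (275-390 g), given femoral arterial and venous catheters under methohexital sodium (75 mg/kg ip) anesthesia. Next day, pressor responses to three angiotensin-I challenges (300 ng/kg iv) recorded by direct arterial pressure. Compound then dosed orally, and AI challenge repeated at set times. Each post-dose response compared with the mean of the three baseline responses, giving % inhibition.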

[2] = target: T1, Angiotensin-converting enzyme (Rattus norvegicus); experiment: Compound was tested for plasma inhibition of Angiotensin I converting enzyme activity in the conscious rat. Expressed as Inhibition of AI pressor response at 6 hr at a dose of 12.5 mg/kg po; design: dose 12.5 mg/kg
Outline: (§2)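 Male conscious normotensive Sprague-Dawley rats (275-390 g), prepared under methohexital sodium (75 mg/kg ip) with femoral arterial and venous catheters. The next day, pressor responses to three angiotensin-I challenges (300 ng/kg iv) were recorded. Compound was then given orally and angiotensin-I challenges were repeated at set times. Percent inhibition is relative to the mean of the three baseline responses.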

[3] = target: T1, Angiotensin-converting enzyme (Rattus norvegicus); experiment: Compound was tested for plasma inhibition of Angiotensin I converting enzyme activity in the conscious rat. Expressed as Inhibition of AI pressor response at 1 hr at a dose of 12.5 mg/kg po; design: dose 12.5 mg/kg; outline: as §1
[4] = target: T1, Angiotensin-converting enzyme (Rattus norvegicus); experiment: Compound was tested for plasma inhibition of Angiotensin I converting enzyme activity in the conscious rat. Expressed as Inhibition of AI pressor response at 4 hr at a dose of 12.5 mg/kg po; design: dose 12.5 mg/kg; outline: as §1
[5] = target: T1, Angiotensin-converting enzyme (Rattus norvegicus); experiment: Compound was tested for plasma inhibition of Angiotensin I converting enzyme activity in the conscious rat. Expressed as Inhibition of AI pressor response at 6 hr at a dose of 12.4 mg/kg po; design: dose 12.4 mg/kg; outline: as §2
[6] = target: T1, Angiotensin-converting enzyme (Rattus norvegicus); experiment: Compound was tested for plasma inhibition of Angiotensin I converting enzyme activity in the conscious rat. Expressed as Inhibition of AI pressor response at 4 hr at a dose of 12.4 mg/kg po; design: dose 12.4 mg/kg; outline: as §1
[7] = target: T1, Angiotensin-converting enzyme (Rattus norvegicus); experiment: Compound was tested for plasma inhibition of Angiotensin I converting enzyme activity in the conscious rat. Expressed as Inhibition of AI pressor response at 2 hr at a dose of 12.4 mg/kg po; design: dose 12.4 mg/kg; outline: as §1
[8] = target: T1, Angiotensin-converting enzyme (Rattus norvegicus); experiment: Compound was tested for plasma inhibition of ACE activity in the conscious rat. Expressed as Inhibition of AI pressor response at 1 hr at a dose of 12.4 mg/kg po; design: dose 12.4 mg/kg; outline: as §1
[9] = target: T1, Angiotensin-converting enzyme (Rattus norvegicus); experiment: Compound was tested for plasma inhibition of Angiotensin I converting enzyme activity in the conscious rat. Expressed as Inhibition of AI pressor response at 2 hr at a dose of 13.3 mg/kg po; design: dose 13.3 mg/kg; outline: as §1
[10] = target: T1, Angiotensin-converting enzyme (Rattus norvegicus); experiment: Compound was tested for plasma inhibition of Angiotensin I converting enzyme activity in the conscious rat. Expressed as Inhibition of AI pressor response at 6 hr at a dose of 13.3 mg/kg po; design: dose 13.3 mg/kg; outline: as §2
[11] = target: T1, Angiotensin-converting enzyme (Rattus norvegicus); experiment: Compound was tested for plasma inhibition of Angiotensin I converting enzyme activity in the conscious rat. Expressed as Inhibition of AI pressor response at 4 hr at a dose of 13.3 mg/kg po; design: dose 13.3 mg/kg; outline: as §2
[12] = target: T1, Angiotensin-converting enzyme (Rattus norvegicus); experiment: Compound was tested for plasma inhibition of Angiotensin I converting enzyme activity in the conscious rat. Expressed as Inhibition of AI pressor response at 1 hr at a dose of 13.3 mg/kg po; design: dose 13.3 mg/kg; outline: as §1
[13] = target: T1, Angiotensin-converting enzyme (Rattus norvegicus); experiment: Compound was tested for plasma inhibition of Angiotensin I converting enzyme activity in the conscious rat. Expressed as Inhibition of AI pressor response at 4 hr at a dose of 13.8 mg/kg po; design: dose 13.8 mg/kg; outline: as §2
[14] = target: T1, Angiotensin-converting enzyme (Rattus norvegicus); experiment: Compound was tested for plasma inhibition of Angiotensin I converting enzyme activity in the conscious rat. Expressed as Inhibition of AI pressor response at 1 hr at a dose of 13.8 mg/kg po; design: dose 13.8 mg/kg; outline: as §1
[15] = target: T1, Angiotensin-converting enzyme (Rattus norvegicus); experiment: Compound was tested for plasma inhibition of Angiotensin I converting enzyme activity in the conscious rat. Expressed as Inhibition of AI pressor response at 2 hr at a dose of 13.8 mg/kg po; design: dose 13.8 mg/kg; outline: as §1
[16] = target: T1, Angiotensin-converting enzyme (Rattus norvegicus); experiment: Compound was tested for plasma inhibition of Angiotensin I converting enzyme activity in the conscious rat. Expressed as Inhibition of AI pressor response at 6 hr at a dose of 13.8 mg/kg po; design: dose 13.8 mg/kg; outline: as §2
[17] = target: T1, Angiotensin-converting enzyme (Rattus norvegicus); experiment: Compound was tested for plasma inhibition of Angiotensin I converting enzyme activity in the conscious rat. Expressed as Inhibition of AI pressor response at 2 hr at a dose of 14.1 mg/kg po; design: dose 14.1 mg/kg; outline: as §1
[18] = target: T1, Angiotensin-converting enzyme (Rattus norvegicus); experiment: Compound was tested for plasma inhibition of Angiotensin I converting enzyme activity in the conscious rat. Expressed as Inhibition of AI pressor response at 1 hr at a dose of 14.1 mg/kg po; design: dose 14.1 mg/kg; outline: as §1

In the case of CCOC(=O)[C@H](Cc1ccc(O)cc1)NC(=O)C1(NC(=O)[C@H](SC(=O)COC)C(C)C)CCCC1, the inhibition [1] is reported as 77%, the inhibition [2] is reported as 34% and the inhibition [3] is reported as 81%. The inhibition [4] was 70%.

CCOC(=O)[C@H](Cc1ccc(OCC)cc1)NC(=O)C1(NC(=O)[C@H](SC(C)=O)C(C)C)CCCC1 showed an inhibition [5] of 70%, an inhibition [6] of 73% and an inhibition [7] of 76%. The inhibition [8] was 88%.

With CCOC(=O)[C@H](Cc1ccc(O)cc1)NC(=O)C1(NC(=O)[C@H](SC(=O)c2ccccn2)C(C)C)CCCC1 the inhibition [9] was 11%, the inhibition [10] was 12% and the inhibition [11] was 8%. It also gave an inhibition [12] of 10%.

In the case of CCOC(=O)[C@H](Cc1ccc(O)cc1)NC(=O)C1(NC(=O)[C@H](SC(=O)CN2CCOCC2)C(C)C)CCCC1, the inhibition [13] is reported as 40%, the inhibition [14] is reported as 54% and the inhibition [15] is reported as 60%. The inhibition [16] was 28%.

CCCCOC(=O)[C@H](Cc1ccc(O)cc1)NC(=O)C1(NC(=O)[C@H](SC(=O)C2CCCCC2)C(C)C)CCCC1 was tested, and the inhibition [17] was 8% and the inhibition [18] was -3%.
